In the library only some 3.5% were active in any assay of this set; here they are far more common.
RGS4 block – human RGS4 inhibition. HEK293 M3R/RGS4 inducible, Fluo-4 calcium flux; active compounds read high; triggered by carbachol at its EC20. B-score at 10 µM. P49798. AID 463165. 0.45% of 310,000 active;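 active = B-score, a plate-corrected calcium signal, over three deviations above library mean, with baseline fluorescence within five deviations of library mean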;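 also: RGS4 expression induced by doxycycline in cells with stable M3 receptor; B-score is computed from the integrated fluorescence ratio over baseline after carbachol; higher B-score means a larger calcium signal and so more RGS4 inhibition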
Target sequence (P49798 whole entry, looked up): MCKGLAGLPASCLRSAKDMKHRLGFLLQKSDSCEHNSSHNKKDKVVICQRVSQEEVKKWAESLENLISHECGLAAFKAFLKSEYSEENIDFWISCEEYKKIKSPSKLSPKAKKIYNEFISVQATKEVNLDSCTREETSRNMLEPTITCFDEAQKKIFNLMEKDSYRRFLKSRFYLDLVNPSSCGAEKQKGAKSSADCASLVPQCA
MrgX1 allo act – human MrgX1 positive allosteric modulation, primary screen | Q96LB2 | 0.63% of 310,000 active | B-score at 10 µM | MrgX1-HEK293, Fluo-4 calcium flux, FDSS; active compounds read high | AID 588675;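 active = plate-corrected calcium response at least 3 library SD above typical, normal starting fluorescence, not activating the receptor alone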;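 also: compound read alongside a low EC10 to EC30 dose of BAM8-22 agonist; peak minus trough fluorescence over baseline measured at the second addition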
MrgX1 agonist – activates human MrgX1 receptor signaling; Q96LB2; MrgX1-HEK293 cells, Fluo-4 calcium fluorescence, agonist mode; active compounds read high; B-score at 10 µM; 0.44% of 310,000 active; AID 588627;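 active = calcium response B-score plate-corrected fluorescence ratio at least 3 library SD, with starting fluorescence B-score inside 5 SD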
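Assay system: stable human MrgX1 HEK293 cell line. Quantity: 15,000 cells per well. Schedule: cells plated overnight, dye loaded 0.5 h 37 °C, 0.5 h room temperature. Detection: Fluo-4 NW calcium-flux fluorescence, kinetic read. Read-out basis: peak-minus-minimum fluorescence over baseline, converted to B scores. Control set: positive and negative control wells on each plate.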
RGS4 pot – potentiators or activators of RGS4; HEK293 M3R/inducible RGS4, carbachol calcium flux Fluo4; active compounds read low; B-score at 10 µM; 0.92% of 310,000 active;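 active = B-score of the integrated calcium signal more than 4 SD below the library mean, with starting fluorescence not abnormally high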;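 also: negative B-score means reduced calcium response which marks RGS4 activation or potentiation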
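System – HEK293 FlpIn-TREx cells, stable M3R, doxycycline-inducible RGS4 · Reagent – ECmax carbachol challenge · Times – compound preincubation 20 min at room temperature before agonist · Technique – Fluo4 fluorescence kinetic imaging of calcium · Measure – B score of integrated Fluo4 ratio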
MrgX1 antag – blocks BAM8-22 activation of human MrgX1 receptor; Q96LB2; 1.3% of 310,000 active; AID 588676; MRGX1-HEK293 calcium flux, Fluo-4, BAM8-22 antagonism; active compounds read low; B-score at 10 µM;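 active = calcium-response B-score plate-corrected more than 3 library SD below zero, starting fluorescence within 5 deviations, no agonist response on first addition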;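 also: peak minus trough fluorescence over baseline after final BAM8-22 challenge near maximal dose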
RGS4 inh valid – validation of RGS4 inhibitors; shares compounds with RGS4 block; HEK293 M3R/RGS4, carbachol calcium Fluo-4 fluorescence; carbachol added at its EC20; 0 = buffer wells, 100 = carbachol control; calcium response, % at 10 µM; 65% of 1,700 active; AID 492999;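 active = duplicate-averaged calcium response above the buffer-only control mean plus 5 SD of those controls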;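 also: integrated fluorescence ratio F max minus min over baseline F0; higher response in RGS4-induced cells means RGS4 inhibition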
RGS4 uninduced – non-induced cell nonspecific activity of RGS4 inhibitors. HEK293 M3R non-induced, carbachol calcium Fluo-4; submaximal (EC20) carbachol stimulus; buffer wells 0%, carbachol control wells 100%. activity (percent), % at 10 µM. AID 493000. shares compounds with RGS4 block. 20% of 1,900 active; call rule not given here;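 also: RGS4 induction absent so cells express M3R without RGS4; higher means more calcium signal and flags a non-specific hit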
M3R basal Ca ctr – second RGS4 inhibitor counter-screen in uninduced cells lacking carbachol; shares compounds with RGS4 block; HEK293 M3R/RGS4 non-induced, Fluo-4 calcium, no carbachol; normalised: buffer wells 0%, carbachol wells 100%; calcium response (agonist-mode artifact), % at 10 µM; 22% of 1,900 active; AID 493001;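 active = duplicate-averaged calcium rise in uninduced cells above buffer wells' mean plus 5 SD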
Active calls of the source: *.

`COCc1nnc(NC(=O)CCc2ccccc2)s1` gave RGS4 block inactive, MrgX1 allo act inactive, MrgX1 agonist inactive, RGS4 pot inactive, MrgX1 antag inactive, RGS4 uninduced inactive and M3R basal Ca ctr inactive.
For CCc1ccc(NC(=O)C2CC=CCC2C(=O)O)cc1 (configuration not stated) the results were RGS4 block inactive, MrgX1 allo act inactive, MrgX1 agonist inactive, RGS4 pot inactive and MrgX1 antag inactive.
For Cc1ccccc1Nc1sc(C(=O)Nc2cccc(Cl)c2)c(N)c1C(N)=O the results were RGS4 block 6.63*, RGS4 pot inactive, RGS4 inh valid 5.0%*, RGS4 uninduced inactive and M3R basal Ca ctr inactive.
`Clc1ccc(Sc2cc(N3CCOCC3)nc(-c3ccccc3)n2)cc1` gave RGS4 block 7.67*, MrgX1 allo act inactive, MrgX1 agonist inactive, RGS4 pot inactive, MrgX1 antag inactive, RGS4 inh valid 14.5%*, RGS4 uninduced inactive and M3R basal Ca ctr inactive.
`O=c1[nH]c2cc3c(cc2cc1CN(Cc1cccs1)Cc1nnnn1Cc1ccco1)OCCO3` gave RGS4 block 6.95*, MrgX1 allo act inactive, MrgX1 agonist inactive, RGS4 pot inactive, MrgX1 antag inactive, RGS4 inh valid inactive, RGS4 uninduced inactive and M3R basal Ca ctr inactive.
`COc1ccccc1N(CC(=O)N1CCCCCC1)S(=O)(=O)c1ccc(C)cc1` gave RGS4 block inactive, MrgX1 allo act inactive, MrgX1 agonist inactive, RGS4 pot inactive and MrgX1 antag inactive.
`COc1ccc(/C=N/n2cc(-c3ccc(OC)cc3)nc2N)cc1` gave RGS4 block 37.4*, MrgX1 allo act inactive, MrgX1 agonist inactive, RGS4 pot inactive, MrgX1 antag inactive, RGS4 inh valid 24.0%*, RGS4 uninduced inactive and M3R basal Ca ctr inactive.
For CCOC(=O)c1ccc(S(=O)(=O)N2CCN(CC(O)COc3ccc(C#N)cc3)CC2)cc1 (configuration not stated) the results were RGS4 block inactive, MrgX1 allo act inactive, MrgX1 agonist inactive, RGS4 pot inactive and MrgX1 antag inactive.
Screening CCOC(=O)C1CCN(CC(=O)c2c(C)n(C)c3ccc(OC)cc23)CC1 returned RGS4 block 4.92*, MrgX1 allo act inactive, MrgX1 agonist inactive, RGS4 pot inactive, MrgX1 antag inactive, RGS4 inh valid 13.0%*, RGS4 uninduced inactive and M3R basal Ca ctr inactive.
Screening CC(=O)/C=C1/C(=O)Nc2ccccc21 returned RGS4 block 18.3*, MrgX1 allo act inactive, MrgX1 agonist inactive, RGS4 pot inactive, MrgX1 antag inactive, RGS4 inh valid 33.5%*, RGS4 uninduced 43.5%* and M3R basal Ca ctr 26.5%*.
For Cc1ccsc1/C=N/NC(=S)NCc1ccccc1 the results were RGS4 block inactive, MrgX1 allo act inactive, MrgX1 agonist inactive, RGS4 pot inactive, MrgX1 antag inactive, RGS4 uninduced inactive and M3R basal Ca ctr inactive.
CCCCCCOc1ccc(N2C(=O)CC(S/C(N)=N/N=C(\C)c3cccs3)C2=O)cc1 (configuration not stated) was read as RGS4 block 7.5*, MrgX1 allo act inactive, MrgX1 agonist inactive, RGS4 pot inactive, MrgX1 antag inactive, RGS4 inh valid inactive, RGS4 uninduced inactive and M3R basal Ca ctr inactive.
Screening Cc1cc(C)c(-c2cc(C(=O)Nc3cc(C)ccc3C)[nH]n2)c(O)c1 returned RGS4 block inactive, MrgX1 allo act inactive, MrgX1 agonist inactive, RGS4 pot inactive and MrgX1 antag inactive.

Screening data as filed in PubChem.
